Reference: ChEMBL document CHEMBL1140904, “Synthesis and analysis of novel glycerolipids for the treatment of metabolic syndrome” (J Med Chem, 2009)

Columns and labels:
Rattus norvegicus [1] = test: Effect on fatty acid composition in Wistar rat assessed as change in liver MUFA level at dose equivalent to 250 umol of tetradecylthioacetic acid, po after 6 days; assay type: functional
In short: (§1)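 Male Wistar rats were gavaged once daily for 6 days with compound in 0.5% CMC at 85 or 250 µmol TTA-equivalent per animal. Controls received palmitic acid. Liver was homogenized in 0.25 M sucrose/10 mM HEPES pH 7.4/1 mM EDTA at 0-4 °C. Lipids were extracted with chloroform:methanol 2:1 and spiked with 21:0 internal standard. Fatty acids were BF3-methanol transesterified and quantified as wt%. Values are mean ± SD, n=5.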

Rattus norvegicus [2] = test: Effect on fatty acid composition in Wistar rat assessed as change in liver 18;2, n-6 level at dose equivalent to 85 umol of tetradecylthioacetic acid, po after 6 days; assay type: functional; in short: as §1
Rattus norvegicus [3] = test: Decrease in plasma triacylglycerol level in po dosed Wistar rat after 6 days; assay type: functional, organism-based
In short: (§2)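 Male Wistar rats (170-210 g), housed in pairs with chow and water, were gavaged once daily for 6 days with test lipid in 0.5% (w/v) carboxymethylcellulose at 85 or 250 µmol TTA-equivalent per animal. Controls received palmitic acid in CMC. Plasma triacylglycerol and cholesterol were measured with an enzymatic kit, and liver levels were also determined. Values are mean ± SD, n=5 rats.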

Rattus norvegicus [4] = test: Induction of PPAR-alpha-regulated CPT2 activity in po dosed Wistar rat after 6 days relative to control; assay type: functional
In short: (§3)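 Wistar rats were dosed orally for 6 days (85 or 250 µmol TTA-equivalent in 0.5% CMC; palmitic acid controls). CPT-II activity was measured in the liver mitochondrial fraction, prepared from sucrose/HEPES pH 7.4/EDTA homogenate at 0-4 °C. Means ± SD from 5 rats per group.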

Rattus norvegicus [5] = test: Effect on fatty acid composition in Wistar rat assessed as change in plasma LCn-6/18:2 level at dose equivalent to 85 umol of tetradecylthioacetic acid, po after 6 days; assay type: functional
Rattus norvegicus [6] = test: Effect on fatty acid composition in Wistar rat assessed as change in liver 18;2, n-6 level at dose equivalent to 250 umol of tetradecylthioacetic acid, po after 6 days; assay type: functional; in short: as §1
Rattus norvegicus [7] = test: Induction of PPAR-alpha-regulated CPT2 activity in po dosed Wistar rat after 6 days; assay type: functional, organism-based; in short: as §3
Rattus norvegicus [8] = test: Effect on fatty acid composition in Wistar rat assessed as change in plasma MUFA level at dose equivalent to 85 umol of tetradecylthioacetic acid, po after 6 days; assay type: functional
Rattus norvegicus [9] = test: Effect on fatty acid composition in Wistar rat assessed as change in plasma saturated fatty acid level at dose equivalent to 85 umol of tetradecylthioacetic acid, po after 6 days; assay type: functional
Rattus norvegicus [10] = test: Effect on fatty acid composition in Wistar rat assessed as change in liver LCn-6/18:2 level at dose equivalent to 85 umol of tetradecylthioacetic acid, po after 6 days; assay type: functional; in short: as §1
Rattus norvegicus [11] = test: Decrease in plasma cholesterol level in Wistar rat at dose equivalent to 250 umol of tetradecylthioacetic acid, po after 6 days relative to control; assay type: functional; design: scale not given: the % may be the effect or the level left; in short: as §2

With `CCCCCCCCCCCCCCSCC(=O)OC[C@H](COP(=O)([O-])OCC[N+](C)(C)C)OC(=O)CSCCCCCCCCCCCCCC` [PHOSPHATIDYLCHOLINE] the Activity (Rattus norvegicus [1]) was 16.33%, the Activity (Rattus norvegicus [2]) was 11.99% and the Activity (Rattus norvegicus [3]) was “Dose-dependent effect”. The “fold change (FC)” value (Rattus norvegicus [4]) was 3, the Activity (Rattus norvegicus [5]) was 0.97% and the Activity (Rattus norvegicus [6]) was 8.79%. The Activity (Rattus norvegicus [7]) was “Dose-dependent effect”, the Activity (Rattus norvegicus [8]) was 22.53% and the Activity (Rattus norvegicus [9]) was 35.65%. It also gave an Activity (Rattus norvegicus [10]) of 2.19% and an Activity (Rattus norvegicus [11]) of 60%.
